Source: PubChem BioAssay
INS promoter act: TRM-6 insulin promoter activation; activation, % at 2 µM; 0.81% of 130,000 active; AID 1296; TRM-6 cells, insulin promoter eGFP reporter, imaging; plate-scaled: unstimulated 0, stimulated control 100;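 active = activation at 2 µM above a set limit, confirmed on inspection of the cell images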;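 also: share of cells whose green reporter signal exceeds an intensity cutoff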
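System: human fetal islet-derived TRM-6 cells with tamoxifen-inducible insulin promoter–eGFP reporter; input: seeding density of 1,000 cells per well; buffer or medium: Low-glucose (5.5 mM) medium with tamoxifen; incubation: compound exposure 48 h, 37 °C; measured by: high-content imaging of fixed cells with Hoechst nuclear stain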
Active calls of the source: *. The full list was thinned out, with hits kept by preference.

SMILES	INS promoter act
Cc1ccc(Cn2nnc(C(=O)Nc3cc(C)ccc3C)c2N)cc1	5.7
COC(=O)c1cn(C(=O)c2ccc(Br)o2)c2ccccc12	0.0
CCc1ccc(N2CC(C(=O)OC)CC2=O)cc1 (configuration not stated)	-68.4
CCOC(=O)C1=C(C)Nc2ccccc2N=C1NC(=O)Cc1ccc(Cl)c(Cl)c1	190.5
O=C(COc1ccc(/C=N/NS(=O)(=O)c2ccccc2)cc1)Nc1ccccc1	284.6*
Cc1ccc(Sc2ncccc2COC(=O)Nc2c(C)cccc2C)cc1	110.3
O=C(Cc1nc(-c2ccc([N+](=O)[O-])cc2)cs1)Nc1ccccc1	193.3*
CCOc1ccc(N=C(/C(C(=O)C(=O)N2CCOCC2)=C(\O)c2ccccc2)c2ccccc2)cc1	8.3
O=C(Nc1cccc2ccccc12)c1cn(-c2ccccc2)nc1-c1cccs1	8.1
CCCCN1C(=O)C(O)(CC(=O)c2c(C)coc2C)c2ccccc21 (configuration not stated)	2.3
CN1/C(=C\C(=O)C(F)F)C(C)(C)c2ccccc21	4.5
Cc1ccc(NC(=O)CCC(=O)OCC(F)(F)C(F)F)cc1	80.6*
O=S(=O)(c1ccc(Br)s1)N1CCN(c2ccccc2)CC1	575.0*
COc1cccc2c(=O)cc(C)n(CC(=O)Nc3cccc(C)c3)c12	-64.3
Cc1cc(NCC(C)C)n2ncnc2n1	5.1
Cc1ccc(NS(=O)(=O)c2cc(OCC(N)=O)c(C)cc2Cl)cc1	0.0
O=C(Nc1ccccc1Oc1ccccc1)c1ccccc1F	-2.0
CCOc1cc(/C=C(/C#N)c2ccc(F)cc2)ccc1OCc1ccc(C(=O)O)o1	226.1
COCCCN(C(=S)Nc1cccc(Cl)c1)C(C)c1ccncc1 (configuration not stated)	5.4
Cc1ccc(/C=N/NC(=O)CCn2nc(C)cc2C)c(C)c1	0.0
CCOC(=O)c1nc2cc3n(c(C)c-2c1C)C(C)C(CC)=C3C (configuration not stated)	219.0
CCOC(=O)C1=C(C)Nc2ccccc2N=C1NC(=O)Cc1ccc(Br)cc1	222.6*
O=[N+]([O-])c1ccc(NC(=S)N2CCc3ccccc3C2)cc1	-3.2
Cc1nn(-c2ccccc2)c2c1C1(C(=O)N(C)c3ccccc31)C(C#N)=C(N)O2 (configuration not stated)	-17.5
Cc1ncc([N+](=O)[O-])n1CCOC(=O)Nc1ccc(Cl)c(Cl)c1	0.0
SMILES	INS promoter act
CN1c2cccc3cccc(c23)N(C)C1(C)C	6.1
CCCCCCN1C=CC(=C/C=C(\C#N)C(=O)OCC)C=C1	132.6*
Cc1ncc([N+](=O)[O-])n1CCOC(=O)NC(NCc1ccccc1)C(Cl)(Cl)Cl (configuration not stated)	133.3*
COc1ccc(NC(=O)CSc2nnc(-c3ccncc3)n2C)cc1	0.0
O=c1c2ccccc2nc2c3ccccc3c(NCCN3CCOCC3)nn12	8.6
CC(C)=Cc1c(O)nc2ccccn2c1=O	6.7
O=C(c1ccccc1)c1nccc2ccccc12	-8.1
CC(=O)c1ccc(NS(=O)(=O)c2ccc(N)cc2)cc1	-5.6
COc1ccc(S(=O)(=O)N2CCC(C(=O)N3CCCCC3)CC2)cc1Cl	157.1
CC(C)NC(=O)c1cc2ccccc2o1	-27.3
CC(C)(C)c1ccc(-c2nnc(SCC(=O)NC3CCS(=O)(=O)C3)n2N)cc1 (configuration not stated)	-75.0
CCCSc1cc(N2CCOCC2)nc(-c2ccccc2Cl)n1	-8.1
CCOc1ccc(-c2nnn(CC(=O)NCc3ccccc3)n2)cc1	-5.6
CN1/C(=C\C=Nc2ccc3ccccc3c2)C(C)(C)c2ccccc21	6.5
Cn1c(SCC(=O)C(C)(C)C)nnc1-c1ccncc1	0.0
COc1cc(CCC(=O)Nc2ccc(Cl)c(C(F)(F)F)c2)cc(OC)c1OC	276.9*
Cc1ccc(Nc2ncnc3ccccc23)cc1	421.4*
O=C(c1ccco1)N1CCN(C(c2ccccn2)c2nnnn2C2CCCC2)CC1 (configuration not stated)	195.2
COC(=O)C(Cc1cnc(Cl)s1)(C(=O)OC)c1ccccc1[N+](=O)[O-]	-8.3
Cc1cc(C(=O)CSc2nnnn2C)c(C)n1CCc1ccc(F)cc1	125.8*
Cc1ccc(-c2cccc(NC(=O)C3C(C(=O)O)[C@@H]4C=C[C@H]3C4)c2)o1 (some centres not stated)	154.5*
COc1ccc2nc(SCC(=O)Nc3cc(C)on3)[nH]c2c1	5.6
CC(=O)Nc1nnc(CCS(=O)(=O)c2ccc(C)c(C)c2)s1	-4.3
CC1(C)CC(=O)C(C(=S)Nc2ccccc2)=C(NCCN2CCOCC2)C1	0.0
CCCc1nn2c(=O)c(C(c3cccc(Cl)c3)c3c(O)nc4sc(CCC)nn4c3=O)c(O)nc2s1	3.3
SMILES	INS promoter act
O=C(CCNC(=O)OCc1ccccc1)NC1CCCCCC1	126.7
Cc1cccc(NS(=O)(=O)c2ccc3c(c2)OCCO3)c1	-7.1
Cc1cc(C)n(Cc2ccc(Cl)c(Cl)c2)c(=O)c1S(=O)(=O)c1ccccc1	-3.6
CCCCN=C1NN=C(c2cc3ccccc3o2)CS1	8.1
OCCCc1n[nH]c(=S)n1-c1ccccc1	-6.7
COc1ccccc1NC(=O)c1ccccc1-c1nc(-c2ccccc2OC)no1	400.0*
COc1cc(/C=C2\C(=O)N(CCC#N)N=C2C)ccc1OCC(=O)Nc1ccccc1	-2.6
O=C1CCCCCC1C1(O)C(=O)Nc2ccccc21 (configuration not stated)	-9.3
COc1ccc(CCn2c(-c3ccco3)nc3nc4ccccc4nc32)cc1	178.6*
CN(C)CCNC(=O)C(C(=O)c1ccc(F)cc1)n1ccccc1=O (configuration not stated)	114.3
CCn1c(=O)cc(OCC(=O)Nc2cc(C)ccn2)c2ccccc21	6.5
O=C(Nc1nnc(-c2ccco2)o1)c1ccc([N+](=O)[O-])s1	-5.3
O=C(CSc1nnnn1-c1cccc2c1CCCC2)NC1CCCC1	-2.9
COc1ccc(C(=O)Nc2nc(C)cs2)cc1S(=O)(=O)N1CCCC1	221.1*
Nc1c(C(=O)Nc2nc3ccccc3s2)sc2nc(-c3cccs3)ccc12	196.2*
CCCOC(=O)c1c(NC(=O)C2CCCO2)sc(C(=O)OC)c1C (configuration not stated)	566.7*
Cn1c(=O)c2cc(S(=O)(=O)N3CCC(c4ccccc4)CC3)ccc2n(C)c1=O	5.7
Cn1cc(Br)c(C(=O)NNC(=O)c2ccc(Cl)cc2)n1	7.4
Cc1nn(C(C)c2n[nH]c(=S)n2-c2cccc(Cl)c2)c(C)c1[N+](=O)[O-] (configuration not stated)	200.0
Cc1nn(-c2ccccc2)c(Cl)c1CN(C(=O)CCl)c1ccc(Cl)cc1	-100.0
CCOC(=O)c1nc(-c2ccc(OC)c(OC)c2)cnc1C#N	7.7
O=c1c2ccccc2nc2ccc(NCc3cccs3)nn12	-7.1
COC(=O)[C@H](C)NC(=O)NC1CCN(Cc2ccccc2)CC1	186.7
O=C(COc1ccc([N+](=O)[O-])cc1)Nc1ccncc1	-5.9
